# Experimental data from publication PMC4410353 (Journal of nuclear medicine : official publication, Society …, 2009).
# Experiment: 3-T MRI of gadofluorine M uptake in atherosclerotic-like lesions
# Format: in vivo, rabbit
# Conditions: T1-weighted MRI 1 h after i.v. 0.5 μmol/kg
# Method in brief: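 Rabbits had right femoral artery injury by air desiccation, then balloon angioplasty. The contralateral uninjured femoral artery served as control. Rabbits were imaged at 4–6 wk post-desiccation (n = 9), 3 wk post-angioplasty (n = 6) and 4 wk later (n = 4). 3-T T1-weighted turbo-spin-echo imaging (TR/TE 600/12 ms) was run 1 h after i.v. non-receptor-specific plaque-targeting contrast agent.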
smiles,measurement,setting,value
CC(C(=O)NCC(=O)NCCCC[C@H](NC(=O)CO[C@H]1O[C@H](CO)[C@@H](O)[C@H](O)[C@@H]1O)C(=O)N1CCN(S(=O)(=O)C(F)(F)C(F)(F)C(F)(F)C(F)(F)C(F)(F)C(F)(F)C(F)(F)C(F)(F)F)CC1)N1CCN(CC(=O)O)CCN(CC(=O)O)CCN(CC(=O)O)CC1 (some centres unmarked) [gadofluorine M],MRI uptake in control arteries,,no gadofluorine M uptake
same,MRI signal / uptake in injured vessels,all rabbits at all TPs,increased signal
